Assay: Toxicity liver stage against HepG2, at 10uM
Assay type: cell-based
Design: test concentration 10 uM, cell line HepG2-A16-CD81EGFP
Conditions: human, HepG2-A16-CD81EGFP cells; read-out: INHIBITION
Procedure, shortened: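 Uninfected HepG2-A16-CD81EGFP cells, 3 × 10^3 per well, 1536-well, plated on prespotted compound at 10 μM final, parasite-free screening media added to match infected plates; puromycin 10 μM positive, DMSO 0.5% negative; run in parallel with 48 h PbLuc assay at 37 °C, 5% CO2; viability by CellTiter-Glo luminescence, normalized to controls.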

Cc1noc([C@@H]2CC[C@@H]3[C@@H](CCN3S(=O)(=O)C3CC3)O2)n1
cytotoxicity at 10 µM: -11.6%

Cc1cc(C(=O)N2CCCN(Cc3cnn(C(C)C)c3)CC2)no1
cytotoxicity at 10 µM: 0.243%

CCCC1COCCN1Cc1ccc(S(=O)(=O)NC)cc1 (stereo not given)
cytotoxicity at 10 µM: -142%

Cc1cc(CN2C[C@@H]3COC[C@@H](C(=O)N4CCCCO4)[C@@H]3C2)no1
cytotoxicity at 10 µM: -80.6%

CCN1CCc2onc(CNc3ncccn3)c2C1
cytotoxicity at 10 µM: 0.927%

Cc1cn(-c2ccccc2)nc1NS(=O)(=O)c1cc(C(=O)O)ccc1Cl
cytotoxicity at 10 µM: 13.1%

CC(C)n1cc(C(=O)NC2CN3CCC2CC3)c2ccccc21 (stereo not given)
cytotoxicity at 10 µM: -59.7%

Nc1ncc(C(=O)N2CCC(O)(CO)CC2)c(-c2ccccc2)n1
cytotoxicity at 10 µM: -144%

CC(=O)N1CCCC(Cc2cnc(-n3ccnc3)cn2)C1 (stereo not given)
cytotoxicity at 10 µM: -21.7%

N#Cc1cccc(C(=O)NS(=O)(=O)c2ccc(C#N)c(Cl)c2)c1
cytotoxicity at 10 µM: -3.54%

O=C(c1ccoc1)N1CCC(Nc2cccnn2)CC1
cytotoxicity at 10 µM: -5.85%

CCC(O)(CNCc1ccncc1)c1ccc(Br)cc1 (stereo not given)
cytotoxicity at 10 µM: -8.64%

COc1ccc(Oc2ncccc2F)cc1CN1CCCC1
cytotoxicity at 10 µM: 2.09%

COc1nn(C)c2c1CCCN(C(=O)c1ccc[nH]1)C2
cytotoxicity at 10 µM: -0.966%

CCOC[C@@H]1CC[C@H]2[C@H](CCN2S(=O)(=O)Cc2ccccc2)O1
cytotoxicity at 10 µM: 2.84%

Nc1nc2nc(C3CCCN(C(=O)c4cscn4)C3)ccc2s1 (stereo not given)
cytotoxicity at 10 µM: -1.44%

CO[C@H]1COCCN(Cc2c[nH]c3ccccc23)C1
cytotoxicity at 10 µM: 4.65%

COCc1ccc(C(=O)NS(=O)(=O)c2ccc3c(c2)CCC(=O)N3)cc1
cytotoxicity at 10 µM: -1.89%

Cc1nc(N2CC[C@@H](NC(=O)c3cnccn3)[C@H](O)C2)c2ccsc2n1
cytotoxicity at 10 µM: 38.6%

NC(=O)C1CCN(c2ncccc2C(=O)N2CCc3ccccc32)C1 (stereo not given)
cytotoxicity at 10 µM: -5.78%

O=C(c1cc[nH]n1)N1CCC(F)(F)C2(CCN(c3ccccn3)C2)C1 (stereo not given)
cytotoxicity at 10 µM: 2.38%

Cc1occc1C(=O)NCC(=O)N1CCC(COc2ccccc2)CC1
cytotoxicity at 10 µM: 12.2%

CN1CC[C@H]2OCC[C@@]2(C(=O)NCCc2ccccn2)C1
cytotoxicity at 10 µM: 1.82%

Cc1nccc(-c2cccc(NCC(=O)N3CCCCCCC3)c2)n1
cytotoxicity at 10 µM: -0.513%

CCC(C(=O)N(C)Cc1cc(COC)[nH]n1)n1cccn1 (stereo not given)
cytotoxicity at 10 µM: -5.89%

Cc1cccc2c1ccn2CC(=O)NC[C@@H]1CCCN2CCCC[C@H]12
cytotoxicity at 10 µM: 3.14%

CC(C)N1CC(c2ccnc(Nc3nccs3)n2)C1
cytotoxicity at 10 µM: 1.18%

CCS(=O)(=O)NCC1OCCc2cn(CC3CCOCC3)nc21 (stereo not given)
cytotoxicity at 10 µM: 2.77%

CC(C)c1nccn1C(C)C(=O)N1CCN(S(C)(=O)=O)CC1 (stereo not given)
cytotoxicity at 10 µM: -4.32%

CC(C(=O)NCc1ccnc(OCC(F)(F)F)c1)n1cncn1 (stereo not given)
cytotoxicity at 10 µM: 1.13%

c1cncc(N2CCCn3nnc(CN4CCCCC4)c3C2)c1
cytotoxicity at 10 µM: 1.24%

CCN(CCc1nc2cc(C)ccc2[nH]1)C(=O)COC
cytotoxicity at 10 µM: -5.89%

Cc1ccc(NC2CCN(C(=O)c3ccc(Cl)o3)CC2)nn1
cytotoxicity at 10 µM: -0.961%

O=C(c1cc(=O)n(-c2ccccc2)[nH]1)N1CCOC(C(F)(F)F)C1 (stereo not given)
cytotoxicity at 10 µM: 3.32%

CN(CC(=O)NCC1CCCO1)Cc1nc2c(s1)CCCC2 (stereo not given)
cytotoxicity at 10 µM: 21.6%

COc1cccc2c1N(Cc1noc(C3CC3)n1)CCC2
cytotoxicity at 10 µM: -5.59%

Cn1c(NCc2ccc(C(N)=O)cc2)nc2cc(Cl)ccc21
cytotoxicity at 10 µM: 1.42%

COc1cccc(-c2cc(C(=O)NCCCn3cnnc3)[nH]n2)c1
cytotoxicity at 10 µM: 3.45%

Cc1cc2[nH]c(CN3CCOC(c4ccc(Cl)cc4)C3)cc(=O)n2n1 (stereo not given)
cytotoxicity at 10 µM: 1.91%

CC1CN(C)c2ccccc2CN1C(=O)c1ccoc1 (stereo not given)
cytotoxicity at 10 µM: -2.84%

Cc1occc1C(=O)N1Cc2nccn2CC(CN(C)C)C1 (stereo not given)
cytotoxicity at 10 µM: -97.7%

CC(=O)NCCC1CCCCN1S(=O)(=O)c1cccc(Cl)c1 (stereo not given)
cytotoxicity at 10 µM: -125%

Cc1ccccc1CNC(=O)C1CCN(Cc2nccn2C)CC1
cytotoxicity at 10 µM: -17.9%

Cc1cc(Nc2ncccn2)nc(C2CCCN(CCO)C2)n1 (stereo not given)
cytotoxicity at 10 µM: 1.09%

Cn1c(CN2CCOC(Cn3cncn3)C2)nc2ccccc21 (stereo not given)
cytotoxicity at 10 µM: -4.76%

O=C(c1ccc(S(=O)(=O)NCc2ccncc2)cc1)N1CCNCC1
cytotoxicity at 10 µM: 2.3%

Cc1ccc(-c2noc(CN3CCc4cncnc4C3)n2)cc1
cytotoxicity at 10 µM: 1.04%

CC(C)NS(=O)(=O)c1cc(C(=O)O)cc(-c2ccccc2C#N)c1
cytotoxicity at 10 µM: -3.73%

COc1cc(CNC(C)c2ccc(F)c(F)c2)cc2c1OCCO2 (stereo not given)
cytotoxicity at 10 µM: -1.58%

Cc1csc(N2CCN(C(=O)C3(C#N)CCCCC3)CC2)n1
cytotoxicity at 10 µM: -8.45%

O=S(=O)(NCc1ccccc1)Nc1ccc(-n2cncn2)cc1
cytotoxicity at 10 µM: 4.44%

CN(Cc1ccc2nsnc2c1)C(=O)CCc1cc2n(n1)CCCNC2
cytotoxicity at 10 µM: -4.62%

c1cc(CN2Cc3nnn(CC4CC4)c3C(COCC3CC3)C2)co1 (stereo not given)
cytotoxicity at 10 µM: -0.336%

N[C@@H]1CCC[C@@H](Oc2ccc(F)cc2Oc2cccc(F)c2)[C@@H]1O
cytotoxicity at 10 µM: -22.2%

CN1CCOC(C(=O)N(C)c2ccc3c(c2)CCO3)C1 (stereo not given)
cytotoxicity at 10 µM: -45.4%
